According to ChEMBL document CHEMBL1142671, “Chiral DNA gyrase inhibitors. 3. Probing the chiral preference of the active site of DNA gyrase. Synthesis of 10-fluoro-6-methyl-6,7-dihydro-9-piperazinyl- 2H-benzo[a]quinolizin-20-one-3-carboxylic acid analogues” (J Med Chem, 2005):
Converted amounts (≈) assume the structure as drawn.

Columns and labels:
[1] = test system: Escherichia coli; test: In vitro minimum inhibitory concentration against Escherichia coli Juhl was determined; format: functional
Procedure, shortened: (§1)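 Two-fold agar dilution series; MIC taken as the average of triplicate runs. Tested against intact Gram-positive and Gram-negative bacteria.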

[2] = target: Nucleic Acid; test: In vitro inhibitory concentration against DNA gyrase from Micrococcus luteus […]; format: nucleic-acid assay
Procedure, shortened: (§2)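 Purified DNA gyrase, isolated from Escherichia coli H560 or Micrococcus luteus; IC50 in µg/mL, averaged over triplicate runs.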

[3] = target: DNA gyrase (Escherichia coli, UniProt P0AES4+P0AES6); test: In vitro inhibitory concentration against DNA gyrase from Escherichia coli H560; format: protein-complex assay; procedure, shortened: as §2
[4] = In vitro minimum inhibitory concentration against […] faecium ATCC 8043 was determined; format: functional; procedure, shortened: as §1
[5] = test system: Escherichia coli; test: In vitro minimum inhibitory concentration against Escherichia coli KNK 437 was determined; format: functional; procedure, shortened: as §1
[6] = test system: Staphylococcus aureus; test: In vitro minimum inhibitory concentration against Staphylococcus aureus ATCC 6538P was determined; format: functional; procedure, shortened: as §1
[7] = test system: Micrococcus luteus; test: In vitro minimum inhibitory concentration against Micrococcus luteus 9341 was determined; format: functional; procedure, shortened: as §1
[8] = test system: Escherichia coli; test: In vitro minimum inhibitory concentration against Escherichia coli H560 was determined; format: functional; procedure, shortened: as §1
[9] = test system: Pseudomonas aeruginosa; test: In vitro minimum inhibitory concentration against Pseudomonas aeruginosa was determined; format: functional; procedure, shortened: as §1
[10] = test system: Escherichia coli; test: In vitro minimum inhibitory concentration against Escherichia coli SS was determined; format: functional; procedure, shortened: as §1

SMILES | MIC [1] | IC50 [2] | IC50 [3] | MIC [4] | MIC [5] | MIC [6] | MIC [7] | MIC [8] | MIC [9] | MIC [10]
C[C@H]1Cc2ccccc2-c2cc(=O)c(C(=O)O)cn21 | 25 µg/mL (≈ 97.9 µM) | > 250 µg/mL | 78.3 µM | > 100 µg/mL | > 100 µg/mL | 50 µg/mL (≈ 196 µM) | > 100 µg/mL | 25 µg/mL (≈ 97.9 µM) | 50 µg/mL (≈ 196 µM) | 1.56 µg/mL (≈ 6.11 µM)
C[C@@H]1Cc2ccccc2-c2cc(=O)c(C(=O)O)cn21 | 25 µg/mL (≈ 97.9 µM) | > 250 µg/mL | 125 µM | > 100 µg/mL | > 100 µg/mL | 25 µg/mL (≈ 97.9 µM) | 100 µg/mL (≈ 392 µM) | 50 µg/mL (≈ 196 µM) | 100 µg/mL (≈ 392 µM) | 6.25 µg/mL (≈ 24.5 µM)
CC1Cc2cc(N3CCNCC3)c(F)cc2-c2cc(=O)c(C(=O)O)cn21 (stereo not given) | 50 µg/mL (≈ 140 µM) | – | 83.9 µM | – | 0.2 µg/mL (≈ 0.56 µM) | 25 µg/mL (≈ 70 µM) | – | – | 50 µg/mL (≈ 140 µM) | –
O=C(O)c1cn(C2CC2)c2cc(N3CCNCC3)c(F)cc2c1=O [CIPROFLOXACIN] | – | – | – | 0.78 µg/mL (≈ 2.35 µM) | – | 0.2 µg/mL (≈ 0.604 µM) | 1.56 µg/mL (≈ 4.71 µM) | – | 0.05 µg/mL (≈ 0.151 µM) | 0.005 µg/mL (≈ 0.0151 µM)
